Source: ChEMBL document CHEMBL1135937, “Further studies on conformationally constrained tricyclic tropane analogues and their uptake inhibition at monoamine transporter sites: synthesis of (Z)-9-(substituted arylmethylene)-7-azatricyclo[4.3.1.0(3,7)]decanes as a novel class of serotonin transporter inhibitors” (J Med Chem, 2002)

Key:
[1] = molecular target: Sodium-dependent dopamine transporter (Rattus norvegicus, UniProt P23977); assay: Ability to inhibit high affinity reuptake of [3H]DA from dopamine transporter into nerve endings synaptosomes; format: subcellular, Brain
Chain of Sodium-dependent dopamine transporter (P23977 whole entry): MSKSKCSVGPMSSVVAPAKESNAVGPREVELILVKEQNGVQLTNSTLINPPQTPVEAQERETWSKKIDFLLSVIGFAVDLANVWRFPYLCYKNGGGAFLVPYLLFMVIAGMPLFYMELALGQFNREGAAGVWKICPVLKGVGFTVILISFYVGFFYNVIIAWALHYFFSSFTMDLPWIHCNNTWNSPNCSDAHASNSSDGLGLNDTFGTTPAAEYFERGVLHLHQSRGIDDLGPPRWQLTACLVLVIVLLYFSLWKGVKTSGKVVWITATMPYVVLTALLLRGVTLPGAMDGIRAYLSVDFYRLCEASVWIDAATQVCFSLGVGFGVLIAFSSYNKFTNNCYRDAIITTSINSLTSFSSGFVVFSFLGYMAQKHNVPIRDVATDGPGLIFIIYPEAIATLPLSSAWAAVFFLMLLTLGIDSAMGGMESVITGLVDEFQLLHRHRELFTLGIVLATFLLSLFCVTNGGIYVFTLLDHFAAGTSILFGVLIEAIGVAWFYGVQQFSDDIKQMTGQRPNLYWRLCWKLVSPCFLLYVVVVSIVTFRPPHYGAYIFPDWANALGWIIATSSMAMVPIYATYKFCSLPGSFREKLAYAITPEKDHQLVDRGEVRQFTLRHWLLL
Outline: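 Rat striatal P2 synaptosomes in modified KRH buffer (pH 7.4, with nialamide), preincubated with drug for 30 min at 4 °C, then 15 min at 37 °C. Uptake of [3H]DA (~5 nM final) ran for 5 min and was stopped by cold Na-free buffer and filtration. IC50 from six concentrations in triplicate; Ki by Cheng–Prusoff, 2–4 experiments.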

[2] = molecular target: Norepinephrine transporter (Rattus norvegicus, UniProt Q9WTR4); assay: Ability to inhibit high affinity reuptake of [3H]-NE (Norepinephrine transporter) into nerve ending synaptosomes prepared from brain regions; format: subcellular
Chain of Norepinephrine transporter (Q9WTR4 whole entry): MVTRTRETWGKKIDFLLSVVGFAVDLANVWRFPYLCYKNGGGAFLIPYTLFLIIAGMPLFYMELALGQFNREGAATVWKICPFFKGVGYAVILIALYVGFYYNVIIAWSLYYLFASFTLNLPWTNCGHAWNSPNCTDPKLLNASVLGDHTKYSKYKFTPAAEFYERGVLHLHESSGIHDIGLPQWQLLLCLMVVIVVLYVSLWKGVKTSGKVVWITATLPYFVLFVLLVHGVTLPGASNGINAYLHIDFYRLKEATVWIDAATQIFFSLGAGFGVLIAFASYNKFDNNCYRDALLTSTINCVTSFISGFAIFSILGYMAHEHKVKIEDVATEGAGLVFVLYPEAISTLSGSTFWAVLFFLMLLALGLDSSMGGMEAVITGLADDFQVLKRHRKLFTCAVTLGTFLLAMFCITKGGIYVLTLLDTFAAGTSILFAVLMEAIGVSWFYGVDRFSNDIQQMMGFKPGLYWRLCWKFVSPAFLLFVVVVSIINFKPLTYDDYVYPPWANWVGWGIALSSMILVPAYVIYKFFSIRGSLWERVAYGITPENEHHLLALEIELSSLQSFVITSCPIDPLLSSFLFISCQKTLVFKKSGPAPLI

[3] = molecular target: Sodium-dependent serotonin transporter (Rattus norvegicus, UniProt P31652); assay: Inhibition of high affinity re-uptake of [3H]5-HT (serotonin) into nerve ending synaptosomes; format: subcellular, Brain
Chain of Sodium-dependent serotonin transporter (P31652 whole entry): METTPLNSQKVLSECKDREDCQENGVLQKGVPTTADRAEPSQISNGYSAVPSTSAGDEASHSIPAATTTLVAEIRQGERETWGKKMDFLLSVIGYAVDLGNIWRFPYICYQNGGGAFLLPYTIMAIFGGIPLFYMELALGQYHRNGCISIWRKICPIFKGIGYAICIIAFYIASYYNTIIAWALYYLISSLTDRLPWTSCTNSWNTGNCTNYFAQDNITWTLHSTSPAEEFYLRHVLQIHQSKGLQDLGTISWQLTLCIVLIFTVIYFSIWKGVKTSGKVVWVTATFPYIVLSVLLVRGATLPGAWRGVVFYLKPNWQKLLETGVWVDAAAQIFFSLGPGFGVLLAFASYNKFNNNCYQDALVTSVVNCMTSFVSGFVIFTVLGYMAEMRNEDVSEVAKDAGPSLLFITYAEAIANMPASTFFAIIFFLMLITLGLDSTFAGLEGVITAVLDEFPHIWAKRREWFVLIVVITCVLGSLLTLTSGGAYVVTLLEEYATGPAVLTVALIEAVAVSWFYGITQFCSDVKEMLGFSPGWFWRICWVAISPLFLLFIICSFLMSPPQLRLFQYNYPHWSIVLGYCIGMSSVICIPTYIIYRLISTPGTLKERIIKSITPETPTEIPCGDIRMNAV
Outline: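 Synaptosomes (P2) from rat midbrain in modified KRH buffer (pH 7.4, with nialamide), preincubated with drug for 30 min at 4 °C, then 15 min at 37 °C. [3H]5-HT (~5 nM final) uptake ran for 5 min, then filtration and scintillation counting. IC50 from six concentrations in triplicate; Ki by Cheng–Prusoff, 2–4 experiments.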

[4] = Uptake ratio Ki of dopamine relative to serotonin (5-HT) at monoamine transporter
[5] = Uptake ratio Ki of norepinephrine relative to dopamine at monoamine transporter
[6] = Uptake ratio Ki of norepinephrine relative to serotonin (5-HT) at monoamine transporter

Row | SMILES | Ki [1] [nM] | Ki [2] [nM] | Ki [3] [nM] | Ratio [4] | Ratio [5] | Ratio [6]
1 | COC(=O)C1C2CC3CCC1N3C/C2=C\c1ccc(I)cc1Cl (stereo not given) | 6640 | 508 | 74 | 89.7 | 0.08 | 6.9
2 | COC(=O)C1C2CC3CCC1N3C/C2=C\c1ccc(C(F)(F)F)cc1 (stereo not given) |  | 1830 | 12.6 |  |  | 145
3 | COC(=O)C1C2CC3CCC1N3C/C2=C\c1cc(Cl)cc(Cl)c1 (stereo not given) | 5600 | 4100 | 437 | 12.8 | 0.73 | 9.4
4 | COC(=O)C1C2CC3CCC1N3C/C2=C\c1cccc2ccccc12 (stereo not given) | 9720 | 5370 | 121 | 80.3 | 0.55 | 44
5 | O=C(OCC1C2CC3CCC1N3C/C2=C\c1ccc2ccccc2c1)c1ccccc1 (stereo not given) | 5530 | 3220 | 0.1 | 55300 | 0.58 | 32200
6 | COC(=O)C1C2CC3CCC1N3C/C2=C\c1ccc(/C=C2\CN3C4CCC3C(C(=O)OC)C2C4)cc1 (stereo not given) | 38900 | 33400 | 993 | 39.2 | 0.86 | 34
7 | O=C(OCC1C2CC3CCC1N3C/C2=C\c1ccc(I)cc1)c1ccccc1 (stereo not given) | > 10000 | 8190 |  | > 100000 | < 0.82 | 81900
8 | CC(C)OC(=O)C1C2CC3CCC1N3C/C2=C\c1ccc(Cl)c(Cl)c1 (stereo not given) | 1290 | 325 | 85.7 | 15 | 0.25 | 3.8
9 | O=C(OCC1C2CC3CCC1N3C/C2=C\c1ccc(Cl)c(Cl)c1)c1ccc2ccccc2c1 (stereo not given) | > 10000 | 5950 | 9.3 | > 1070 | < 0.6 | 640
10 | CC(=O)OCC1C2CC3CCC1N3C/C2=C\c1cccc(Cl)c1 (stereo not given) | 5980 | 1180 | 92.9 | 64.4 | 0.2 | 12.7
11 | COC(=O)C1C2CC3CCC1N3C/C2=C\c1ccc(Cl)cc1 (stereo not given) | 853 | 208 | 34.3 | 24.8 | 0.24 | 6
12 | COC(=O)C1C2CC3CCC1N3C/C2=C\c1ccc(F)cc1 (stereo not given) | 6620 | 584 | 335 | 19.7 | 0.09 | 1.7
13 | COC(=O)C1C2CC3CCC1N3C/C2=C\c1ccc(C(C)C)cc1 (stereo not given) |  | 1110 | 10.2 |  |  | 109
14 | COC(=O)C1C2CC3CCC1N3C/C2=C\c1ccc(C)c(Cl)c1 (stereo not given) | > 10000 | 198 | 6.4 | > 1560 | < 0.02 | 31
15 | COC(=O)C1C2CC3CCC1N3C/C2=C\c1ccccc1 (stereo not given) | 481 | 53 | 1140 | 0.42 | 0.11 | 0.05
16 | O=C(OCC1C2CC3CCC1N3C/C2=C\c1cccc(Cl)c1)c1ccccc1 (stereo not given) | 4040 | 6580 | 11 | 367 | 1.63 | 598
17 | COC(=O)C1C2CC3CCC1N3C/C2=C\c1cccc(Cl)c1Cl (stereo not given) | 850 | 1210 | 354 | 2.4 | 1.42 | 3.4
18 | O=C(Oc1ccccc1)C1C2CC3CCC1N3C/C2=C\c1ccc(Cl)c(Cl)c1 (stereo not given) | 4440 | 2410 | 48.3 | 91.9 | 0.54 | 49.9
19 | Clc1ccc(/C=C2\CN3C4CCC3C(/C=C\c3ccccc3)C2C4)cc1Cl (stereo not given) | 2110 | 2790 | 245 | 8.6 | 1.32 | 11.4
20 | O=C(OCC1C2CC3CCC1N3C/C2=C\c1ccc(Br)cc1)c1ccccc1 (stereo not given) | 3300 | 4470 | 3.95 | 835 | 1.35 | 1130
21 | O=C(OCC1C2CC3CCC1N3C/C2=C\c1ccc(Cl)c(Cl)c1)c1ccc(I)cc1 (stereo not given) | 17700 | 8590 | 48.7 | 363 | 0.48 | 176
22 | CC(=O)OCC1C2CC3CCC1N3C/C2=C\c1ccc(Cl)c(Cl)c1 (stereo not given) | 1870 | 638 | 1.6 | 1170 | 0.34 | 399
